Each structure is given as a SMILES string. Values after ≈ are worked out from the molar mass of the structure shown.

Data set [1] deals with T1, 5-hydroxytryptamine receptor 2C (Homo sapiens, UniProt P28335).
T1 sequence (P28335 whole entry): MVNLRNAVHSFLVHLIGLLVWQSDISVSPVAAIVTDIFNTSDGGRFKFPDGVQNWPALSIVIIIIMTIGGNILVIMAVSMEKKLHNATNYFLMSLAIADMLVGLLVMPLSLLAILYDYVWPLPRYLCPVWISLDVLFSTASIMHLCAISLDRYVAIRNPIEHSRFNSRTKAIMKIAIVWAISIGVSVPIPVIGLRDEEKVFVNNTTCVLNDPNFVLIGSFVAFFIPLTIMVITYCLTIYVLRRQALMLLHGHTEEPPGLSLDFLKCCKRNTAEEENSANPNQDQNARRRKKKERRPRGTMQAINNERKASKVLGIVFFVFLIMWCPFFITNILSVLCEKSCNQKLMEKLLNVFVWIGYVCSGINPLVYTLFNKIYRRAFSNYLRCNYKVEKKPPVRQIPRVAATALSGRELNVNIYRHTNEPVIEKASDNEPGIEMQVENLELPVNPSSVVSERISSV
Nature of the data set: Displacement of [3H]mesulergine from human 5HT2C receptor expressed in CHO cells after 1 hr by scintillation counting. The class given is cell-based. The essentials:
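Membranes from CHO cells stably expressing human 5-HT2c incubated 1 h at room temperature with [3H]mesulergine and compound at various concentrations. Terminated by GF/C filtration, filter radioactivity counted by scintillation. IC50 from one experiment in duplicate.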

Data set [2] concerns the target T2, Melanin-concentrating hormone receptor 1 (Homo sapiens, UniProt Q99705). Nature of the data set: Displacement of [125I]MCH from human MCHR1 expressed in CHO cells after 1 hr by scintillation counting. The class given is cell-based. The essentials:
(§1)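 CHO cell membranes stably expressing human or rat MCHR1 incubated 1 h at room temperature with [125I]MCH(4−19) and compound at various concentrations. Filtration through GF/C glass filters, bound radioactivity counted by scintillation. IC50 from one experiment in duplicate.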

Data set [3] concerns the target T2, Melanin-concentrating hormone receptor 1. Nature of the data set: Antagonist activity at human MCHR1 expressed in CHO cells assessed as inhibition of MCH-induced [3H]arachidonic acid release […] by liquid scintillation counting. The data set is classed as functional, cell-based. The settings on record: in the assay text read “45 mins” for “16 hrs”. In short, it runs like this: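 Human MCHR1-CHO cells seeded at 50 000/well, cultured 1 day, then loaded with [3H]arachidonic acid (0.2 μCi/well) for 16 h. Washed with DMEM containing 20 mM HEPES pH 7.4 and 0.2% BSA. Compound preincubated 30 min at 37 °C, MCH added, 45 min incubation, medium radioactivity by liquid scintillation.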

The subject of data set [4] is Rattus norvegicus. Nature of the data set: Antiobesity activity in high-fat diet fed Fischer 344 rat DIO model assessed as inhibition of food intake at 1 mg/kg, po after 6 hrs. The class given is functional. Conditions: Fischer 344, 6 h. In short, it runs like this:
(§2)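 Male F344/Jcl rats, 52 weeks old, fed high-fat diet from 5 weeks of age, housed singly and acclimated to oral water dosing; grouped by overnight food intake and body weight. Single oral dose at 15:00 as 0.5% methylcellulose suspension, 2 mL/kg, six rats per group; vehicle controls. Cumulative food intake at 6 and 17 h; percent inhibition versus control, mean ± SD.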

The subject of data set [5] is Rattus norvegicus. As to the kind of experiment: Antiobesity activity in high-fat diet fed Fischer 344 rat DIO model assessed as inhibition of food intake at 1 mg/kg, po after 17 hrs. The data set is classed as functional. Conditions: Fischer 344, 17 h. In short, it runs like this:
as §2

Data set [6] in a line: Solubility of the compound in JP2 solution at 10 mM. The data set is classed as physicochemical. The essentials: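 The 10 mM DMSO solution of compound was added to JP2 until opalescence appeared.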
The nature of data set [7]: Volume of distribution at the steady state in Fischer 344 rat at 0.3 mg/kg, iv. The data set is classed as ADME, organism-based. On the set-up: dose 0.3 mg/kg, route intravenous. Conditions: in vivo, read-out: Vdss.
Data set [8] is described as follows: Bioavailability in Fischer 344 rat. The class given is ADME, organism-based. The settings on record: in vivo.
Data set [9] can be described thus: Cmax in Fischer 344 rat at 1 mg/kg, po. Further details: dose 1 mg/kg, route oral. The data set is classed as ADME, organism-based. The settings on record: in vivo.
Data set [10] in a line: Tmax in Fischer 344 rat brain at 1 mg/kg, po. The class given is ADME, organism-based. Further details: dose 1 mg/kg, route oral.
Data set [11] can be described thus: Tmax in Fischer 344 rat at 1 mg/kg, po. Conditions: in vivo. The data set is classed as ADME, organism-based. On the set-up: dose 1 mg/kg, route oral.
Data set [12] concerns Rattus norvegicus. Nature of the data set: Antiobesity activity in high-fat diet fed Fischer 344 rat DIO model assessed as inhibition of food intake at 3 mg/kg, po after 17 hrs. The class given is functional. The settings on record: Fischer 344, 17 h. In short, it runs like this: (§3)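 Male 52-week-old F344/Jcl rats on high-fat diet from 5 weeks of age, housed singly, grouped by overnight food intake and body weight. Oral dosing at 15:00 in 0.5% methylcellulose suspension, 2 mL/kg, against vehicle controls; six rats per group.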

For data set [13], the system named is Rattus norvegicus. As to the kind of experiment: Antiobesity activity in po dosed high-fat diet fed Fischer 344 rat DIO model assessed as inhibition of food intake after 17 hrs. The class given is functional, organism-based. The essentials: as §3
Data set [14] concerns Mus musculus. As to the kind of experiment: Antiobesity activity in high-fat diet given wild type mouse assessed as inhibition of food intake at 3 mg/kg, po qd for 2 days. The data set is classed as functional. Conditions: 48 h. In short, it runs like this: (§4)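 Male MCHR1-deficient mice and wild-type littermates, 34 weeks old, on high-fat diet from 5 weeks of age, housed singly. Grouped by food intake days −5 to −1 and day −1 body weight. Oral dosing at 16:00 on days 0 and 1 in 0.5% methylcellulose suspension, 10 mL/kg, against vehicle controls; six mice per group.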

Data set [15] in a line: Cmax in Fischer 344 rat brain at 1 mg/kg, po. The class given is ADME, organism-based. Further details: dose 1 mg/kg, route oral.
Data set [16] can be described thus: Total clearance in Fischer 344 rat at 0.3 mg/kg, iv. The data set is classed as ADME, organism-based. Further details: dose 0.3 mg/kg, route intravenous. The settings on record: in vivo.
The target in data set [17] is Melanin-concentrating hormone receptor 1 (Rattus norvegicus, UniProt P97639). Nature of the data set: Displacement of [125I]MCH from rat MCHR1 expressed in CHO cells after 1 hr by scintillation counting. The class given is cell-based. The essentials:
as §1

For data set [18], the system named is Rattus norvegicus. Nature of the data set: Antiobesity activity in high-fat diet fed Fischer 344 rat DIO model assessed as inhibition of food intake at 10 mg/kg, po after 6 hrs. The data set is classed as functional. Conditions: Fischer 344, 6 h. In short, it runs like this: as §3
In data set [19] the test system is Rattus norvegicus. Nature of the data set: Antiobesity activity in high-fat diet fed Fischer 344 rat DIO model assessed as inhibition of food intake at 3 mg/kg, po after 6 hrs. The settings on record: Fischer 344, 6 h. The data set is classed as functional. The essentials: as §3
Data set [20] concerns Mus musculus. As to the kind of experiment: Antiobesity activity in high-fat diet given wild type mouse assessed as inhibition of food intake at 10 mg/kg, po qd for 2 days. Conditions: 48 h. The class given is functional. The essentials:
as §4

The test system of another data set is Brain. As to the kind of experiment: AUC in Fischer 344 rat brain at 1 mg/kg, po. The class given is ADME, organism-based. Further details: dose 1 mg/kg, route oral. Conditions: in vivo.
The test system of data set [21] is Mus musculus. As to the kind of experiment: Antiobesity activity in MCHR1-deficient mouse assessed as inhibition of food intake at 10 mg/kg, po qd for 2 days. The class given is functional. The settings on record: 48 h. The essentials:
as §4

The subject of data set [22] is Rattus norvegicus. As to the kind of experiment: Antiobesity activity in high-fat diet fed Fischer 344 rat DIO model assessed as inhibition of food intake at 10 mg/kg, po after 17 hrs. The data set is classed as functional. Conditions: Fischer 344, 17 h. The essentials:
as §3

The nature of data set [23]: AUC in Fischer 344 rat at 1 mg/kg, po. The class given is ADME, organism-based. On the set-up: dose 1 mg/kg, route oral. Conditions: plasma.
Data set [24] relates to Mus musculus. As to the kind of experiment: Antiobesity activity in MCHR1-deficient mouse assessed as inhibition of food intake at 3 mg/kg, po qd for 2 days. The class given is functional. Conditions: 48 h. The essentials: as §4
Data set [25] is described as follows: Half life in Fischer 344 rat at 0.3 mg/kg, iv. The data set is classed as ADME, organism-based. On the set-up: dose 0.3 mg/kg, route intravenous. The settings on record: in vivo.

T2 sequence (Q99705 whole entry): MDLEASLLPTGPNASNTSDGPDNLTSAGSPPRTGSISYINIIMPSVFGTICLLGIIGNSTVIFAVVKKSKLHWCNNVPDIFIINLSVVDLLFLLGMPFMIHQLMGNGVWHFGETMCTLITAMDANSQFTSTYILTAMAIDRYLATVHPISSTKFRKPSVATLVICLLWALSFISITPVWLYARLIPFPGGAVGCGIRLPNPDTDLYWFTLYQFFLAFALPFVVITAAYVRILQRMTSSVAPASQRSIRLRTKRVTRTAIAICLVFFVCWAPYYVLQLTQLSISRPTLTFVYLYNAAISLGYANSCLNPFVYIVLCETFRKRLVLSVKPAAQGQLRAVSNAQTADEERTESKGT
Melanin-concentrating hormone receptor 1 (Rattus norvegicus, UniProt P97639), sequence (P97639 whole entry): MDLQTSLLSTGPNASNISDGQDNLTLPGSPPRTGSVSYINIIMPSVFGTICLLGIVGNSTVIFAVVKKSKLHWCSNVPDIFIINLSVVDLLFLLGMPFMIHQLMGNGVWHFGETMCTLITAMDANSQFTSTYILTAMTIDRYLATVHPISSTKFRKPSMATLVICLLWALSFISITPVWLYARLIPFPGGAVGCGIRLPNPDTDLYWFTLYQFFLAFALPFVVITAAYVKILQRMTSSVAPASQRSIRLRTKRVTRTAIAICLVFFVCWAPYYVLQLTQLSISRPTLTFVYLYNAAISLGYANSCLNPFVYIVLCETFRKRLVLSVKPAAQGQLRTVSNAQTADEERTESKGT

On to `COc1ccc(-c2ccc(C(=O)Nc3ccc4cc(CN5CCCC5)cnc4c3)cc2)cc1`, for which the IC50 in data set [1] was over 1000 nM; in data set [2], 3.7 nM.
As for `COc1ccc(-c2ccc(C(=O)Nc3ccc4cc(CN5CCCC5)cnc4c3)cn2)cc1`, in [2], the 50% inhibitory concentration (IC50) was 26 nM.
In the case of `CCc1c(NC(=O)c2ccc(-c3ccc(F)cc3)cc2)ccc2cc(CN3CCCC3)cnc12`, the concentration for half-maximal inhibition (IC50) in [1] was over 1000 nM; in data set [2], 100 nM.
With `O=C(Nc1cc2ncc(CN3CCCC3)cc2cc1F)c1ccc(-c2ccc(F)cc2)cc1`, the IC50 in data set [1] came to 280 nM; in data set [2] it was 1.4 nM; in data set [3], 8.4 nM.
In the same order, the values of `Cc1c(NC(=O)c2ccc(-c3ccccc3)cc2)ccc2cc(CN3CCCC3)cnc12` are 760 nM, 1.8 nM and 7 nM.
The matching figures for `Cc1cc2cc(CN3CCCC3)cnc2cc1NC(=O)c1ccc(-c2ccc(F)cc2)cc1`: 7.4 nM, 1.3 nM and 10 nM.
In the case of `O=C(Nc1ccc2cc(CN3CCCC3)cnc2c1)N1CCC(c2ccc(Cl)cc2)CC1`, the IC50 in data set [1] is 55 nM; in data set [2], 6.6 nM.
On to `O=C(Nc1ccc2cc(CN3CCCC3)cnc2c1)c1ccc(-c2ccc(F)cc2)nc1`, for which the IC50 in data set [1] turned out to be 830 nM; in data set [2], 25 nM.
In the case of `CC(C)CC(N(C)C)C1(c2ccc(Cl)cc2)CCC1` (centres undefined) [SIBUTRAMINE], the inhibition in vivo at 1 mg/kg with Rattus norvegicus [4] worked out at 34.6%; with Rattus norvegicus [5], 25.8%.
Consider `O=C(Nc1ccc2cc(CN3CCCC3)cnc2c1)N1CCC(c2ccc(F)cc2)CC1`, for which the IC50 in [2] was 35 nM.
Take `Cc1ccc(-c2ccc(C(=O)Nc3ccc4cc(CN5CCCC5)cnc4c3)cc2)cc1`: the IC50 was found to be 660 nM in [1] and 2.2 nM in data set [2].
`O=C(Nc1ccc2cc(CN3CCCC3)cnc2c1)c1ccc(-c2ccc(F)cc2)cc1` yielded a solubility in data set [6] of 1.5 µg/mL (≈ 3.53 µM). The concentration for half-maximal inhibition (IC50) in data set [1] was 160 nM; in data set [2] it was 2.8 nM; in [3], 9.2 nM.
Regarding `O=C(Nc1ccc2cc(CN3CCCC3)cnc2c1)c1ccc(-c2ccc(Cl)cc2)cc1`, the concentration for half-maximal inhibition (IC50) turned out to be 630 nM in [1], 0.74 nM in [2] and 8.5 nM in data set [3].
Molecule `O=C(Nc1ccc2cc(CN3CCCC3)cnc2c1)N1CCC(c2ccccc2)CC1` yielded a concentration for half-maximal inhibition (IC50) in data set [2] of 100 nM.
For `Cc1c(NC(=O)c2ccc(-c3ccc(F)cc3)cc2)ccc2cc(CN3CCCC3)cnc12`, in data set [7], the Vd came to 20 L/kg. In addition, the figures for the inhibition in vivo at 1 mg/kg in the data set on Rattus norvegicus [4] and with Rattus norvegicus [5] were 18.8% and 15.5%, respectively. The bioavailability in [8] worked out at 39%. Also, the Cmax is 9 ng/mL in data set [9] and 610 ng/g in data set [15]. The IC50 is over 1000 nM in [1], 1.7 nM in data set [17], 0.54 nM in data set [2] and 2.8 nM in data set [3]. Moreover, the values for the Tmax in [10] and in data set [11] were 8 h and 4 h, respectively. The inhibition in vivo at 3 mg/kg in the data set on Rattus norvegicus [12] was 28.9%; in the data set with Mus musculus [14] it was 10.2%; with Rattus norvegicus [19] it was 36.7%; in the data set on Mus musculus [24], 4.1%. Besides, the inhibition result with Rattus norvegicus [13] was “Dose-dependent effect”. For the same molecule, the clearance in data set [16] was 40 mL/min/kg. Moreover, the inhibition in vivo at 10 mg/kg in the data set with Rattus norvegicus [18] worked out at 55.7%; in the data set with Mus musculus [20], 13.2%; in the data set with Mus musculus [21] it was 5.7%; in the data set with Rattus norvegicus [22], 45.8%. The values for the AUC (with Brain; in data set [23]) were 9343 ng·h/g and 160 ng·h/mL, respectively. The molecule further gave a half-life in data set [25] of 7.7 h.
Take `O=C(Nc1cc2ncc(CN3CCCC3)cc2cc1Cl)c1ccc(-c2ccc(F)cc2)cc1`: the results for the IC50 in [1], in [2] and in [3] were 240 nM, 1.4 nM and 12 nM, respectively.

The values above are taken from ChEMBL document CHEMBL2029237, “Melanin-concentrating hormone receptor 1 antagonists. Synthesis and structure-activity relationships of novel 3-(aminomethyl)quinolines” (J Med Chem, 2012).
